pIC50: −log10 of the molar value. Calls of active or inactive are those of the source. No cut-off for these calls is given here.
Legend:
HepG2 [1] = assay: Cytotoxicity against human HepG2 cells after 24 to 72 hrs by MTT assay; assay type: functional, cell-based
Procedure, shortened: (§1)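 HepG2 cells plated in triplicate and treated with a range of compound concentrations. MTT assay run after 24, 48 and 72 h. Data given as mean ± SD of triplicates, with p <0.05 flagged.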

HepG2 [2] = assay: Cytotoxicity against human HepG2 cells at 5 to 15 uM by MTT assay; assay type: functional, cell-based; conditions: TDE = time-dependent effect; procedure, shortened: as §1
PLC-PRF-5 = assay: Cytotoxicity against human PLC/PRF/5 cells by MTT assay; assay type: functional, cell-based
Huh-7 = assay: Cytotoxicity against human HuH7 cells by MTT assay; assay type: functional, cell-based
HepG2 [3] = assay: Induction of apoptosis in human HepG2 cells assessed as PARP cleavage after 12 to 48 hrs by MTT assay; assay type: functional, cell-based; conditions: in the assay text read “by Western blotting” for “by MTT assay”
Procedure, shortened: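 HepG2 cells treated with compound over a time course. Whole-cell extract (30 µg protein) resolved on 10% SDS–PAGE; membrane cut by molecular weight, probed for PARP, then probed for β-actin on the same blots as loading control.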

[4] = Cytotoxicity against human LO2 cells at 50 uM after 72 hrs by MTT assay; assay type: cell-based; conditions: l02, 72 h
[5] = biological target: T1, Nuclear factor NF-kappa-B complex (Homo sapiens) (UniProt Q00653+P19838+Q04206); assay: Inhibition of NF-kappaB DNA binding activity in human HepG2 cell nuclear extract at 50 uM by ELISA-based DNA binding assay; assay type: protein-complex assay; conditions: TDE = time-dependent effect
Procedure, shortened: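 HepG2 cells treated with 50 µM compound over a time course, then nuclear extracts prepared. Extract protein (5 µg) tested in an ELISA-based TransAM NF-κB DNA-binding kit. Representative of two independent experiments.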

[6] = biological target: T1, Nuclear factor NF-kappa-B complex (Homo sapiens); assay: Inhibition of NF-kappaB in human HepG2 cell extract assessed as reduction in cyclin D1 expression at 50 uM after 12 to 48 hrs by Western blotting; assay type: cell-based
Procedure, shortened: (§2)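 HepG2 cells treated with 50 µM compound over a time course. Whole-cell extract (30 µg protein) resolved on 10% SDS–PAGE; membrane cut by molecular weight and probed for cyclin D1, Bcl-2, survivin or C-Myc. Blots stripped and reprobed for β-actin as loading control. Representative of two independent experiments.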

[7] = biological target: T1, Nuclear factor NF-kappa-B complex (Homo sapiens); assay: Inhibition of NF-kappaB in human HepG2 cell extract assessed as reduction in Bcl-2 expression at 50 uM after 12 to 48 hrs by Western blotting; assay type: cell-based; procedure, shortened: as §2
[8] = biological target: T1, Nuclear factor NF-kappa-B complex (Homo sapiens); assay: Inhibition of NF-kappaB in human HepG2 cell extract assessed as reduction in survivin expression at 50 uM after 12 to 48 hrs by Western blotting; assay type: cell-based; procedure, shortened: as §2
[9] = biological target: T1, Nuclear factor NF-kappa-B complex (Homo sapiens); assay: Inhibition of NF-kappaB in human HepG2 cell extract assessed as reduction in C-Myc expression at 50 uM after 12 to 48 hrs by Western blotting; assay type: cell-based; procedure, shortened: as §2
HepG2 [10] = assay: Antiinvasive activity in CXCL12-induced human HepG2 cells at 50 uM after 8 hrs by matrigel invasion assay
HepG2 [11] = assay: Antiinvasive activity in CXCL12-induced human HepG2 cells at 50 uM after 8 hrs by in vitro migration assay
[12] = biological target: T1, Nuclear factor NF-kappa-B complex (Homo sapiens); assay: Inhibition of NF-kappaB in human HepG2 cell extract assessed as reduction in MMP12 expression at indicated concentrations by Western blotting

T1 sequence (P19838 whole entry, looked up): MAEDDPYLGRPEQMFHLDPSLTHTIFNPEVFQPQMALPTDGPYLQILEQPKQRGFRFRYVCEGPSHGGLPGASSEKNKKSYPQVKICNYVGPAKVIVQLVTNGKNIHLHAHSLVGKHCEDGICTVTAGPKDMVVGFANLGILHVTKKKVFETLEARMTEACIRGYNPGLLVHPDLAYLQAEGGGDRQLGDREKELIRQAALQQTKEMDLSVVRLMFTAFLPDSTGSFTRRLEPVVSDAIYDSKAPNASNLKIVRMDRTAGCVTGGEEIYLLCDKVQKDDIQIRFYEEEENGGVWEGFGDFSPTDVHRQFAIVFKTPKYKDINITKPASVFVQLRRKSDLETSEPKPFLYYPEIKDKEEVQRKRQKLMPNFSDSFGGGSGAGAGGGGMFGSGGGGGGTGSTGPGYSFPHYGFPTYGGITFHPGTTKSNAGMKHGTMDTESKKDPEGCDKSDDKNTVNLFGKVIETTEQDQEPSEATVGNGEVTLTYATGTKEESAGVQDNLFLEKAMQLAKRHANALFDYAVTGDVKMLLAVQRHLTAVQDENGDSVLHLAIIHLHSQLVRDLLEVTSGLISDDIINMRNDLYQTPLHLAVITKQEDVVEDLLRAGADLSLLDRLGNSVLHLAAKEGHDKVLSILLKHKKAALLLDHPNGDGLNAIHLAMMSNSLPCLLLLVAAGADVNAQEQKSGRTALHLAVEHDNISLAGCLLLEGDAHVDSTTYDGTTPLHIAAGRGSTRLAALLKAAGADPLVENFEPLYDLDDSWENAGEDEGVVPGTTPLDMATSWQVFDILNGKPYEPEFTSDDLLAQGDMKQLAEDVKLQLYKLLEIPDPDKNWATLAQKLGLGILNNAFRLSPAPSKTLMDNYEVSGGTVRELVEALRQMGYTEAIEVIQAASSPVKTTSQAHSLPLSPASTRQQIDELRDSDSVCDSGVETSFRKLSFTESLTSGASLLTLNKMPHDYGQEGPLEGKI
T1 sequence (Q00653 whole entry, looked up): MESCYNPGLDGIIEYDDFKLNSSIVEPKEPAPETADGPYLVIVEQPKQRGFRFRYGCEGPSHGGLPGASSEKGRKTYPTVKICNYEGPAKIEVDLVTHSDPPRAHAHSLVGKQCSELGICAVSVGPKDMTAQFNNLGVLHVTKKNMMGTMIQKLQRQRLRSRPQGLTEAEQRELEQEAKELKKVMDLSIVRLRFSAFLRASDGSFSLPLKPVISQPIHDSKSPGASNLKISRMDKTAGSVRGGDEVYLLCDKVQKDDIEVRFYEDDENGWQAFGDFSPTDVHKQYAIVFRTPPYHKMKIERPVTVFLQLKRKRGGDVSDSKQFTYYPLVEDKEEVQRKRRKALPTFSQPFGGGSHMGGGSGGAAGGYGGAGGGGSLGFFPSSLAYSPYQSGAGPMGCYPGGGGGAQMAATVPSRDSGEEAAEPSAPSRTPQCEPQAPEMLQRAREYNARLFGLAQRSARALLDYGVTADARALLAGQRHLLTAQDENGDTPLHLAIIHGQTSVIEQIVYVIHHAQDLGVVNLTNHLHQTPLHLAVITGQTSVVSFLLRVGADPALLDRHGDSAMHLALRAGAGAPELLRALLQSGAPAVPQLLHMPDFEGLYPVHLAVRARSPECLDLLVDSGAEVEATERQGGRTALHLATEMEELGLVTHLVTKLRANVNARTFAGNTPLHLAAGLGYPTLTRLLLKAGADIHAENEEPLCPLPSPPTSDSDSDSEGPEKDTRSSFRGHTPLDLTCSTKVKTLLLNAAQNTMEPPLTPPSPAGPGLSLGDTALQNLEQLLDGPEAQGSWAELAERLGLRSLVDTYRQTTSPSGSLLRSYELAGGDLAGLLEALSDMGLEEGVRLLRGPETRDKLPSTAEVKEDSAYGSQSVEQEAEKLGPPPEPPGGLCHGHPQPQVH
T1 sequence (Q04206 whole entry, looked up): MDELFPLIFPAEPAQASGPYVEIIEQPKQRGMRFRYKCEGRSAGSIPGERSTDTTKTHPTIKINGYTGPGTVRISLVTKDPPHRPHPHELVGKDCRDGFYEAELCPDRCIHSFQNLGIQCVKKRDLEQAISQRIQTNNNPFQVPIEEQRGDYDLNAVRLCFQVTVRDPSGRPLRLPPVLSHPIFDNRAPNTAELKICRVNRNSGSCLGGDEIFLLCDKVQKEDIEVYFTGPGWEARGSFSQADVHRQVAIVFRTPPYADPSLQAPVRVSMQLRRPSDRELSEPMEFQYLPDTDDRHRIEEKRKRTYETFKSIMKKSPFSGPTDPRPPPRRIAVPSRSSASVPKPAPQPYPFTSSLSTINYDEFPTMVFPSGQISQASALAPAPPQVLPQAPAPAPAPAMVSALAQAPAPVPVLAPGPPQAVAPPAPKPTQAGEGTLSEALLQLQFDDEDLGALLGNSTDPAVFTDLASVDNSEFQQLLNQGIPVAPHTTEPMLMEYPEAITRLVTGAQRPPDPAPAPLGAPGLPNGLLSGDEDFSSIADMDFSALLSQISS

Compound | pIC50 (HepG2 [1]) | further results
O=c1cc(CSC(=S)N2CCCC2)c2cc(F)ccc2o1 | 4.18 | –
O=c1cc(CSC(=S)N2CCCC2)c2ccc(Cl)cc2o1 | 4.22 | –
COc1ccc2oc(=O)cc(CSC(=S)N(C)C)c2c1 | 4.22 | –
CN(C)C(=S)SCc1cc(=O)oc2c1ccc1ccccc12 | 4.19 | –
CN(C)C(=S)SCc1cc(=O)oc2ccc(F)cc12 | 4.23 | –
Cc1cc(C)c2c(CSC(=S)N(C)C)cc(=O)oc2c1 | 4.20 | –
O=c1cc(CSC(=S)N2CCCC2)c2ccc(F)cc2o1 | 4.20 | –
COC(=O)Nc1ccc2c(CSC(=S)N(C)C)cc(=O)oc2c1 | 4.21 | –
COc1ccc2c(CSC(=S)N3CCCC3)cc(=O)oc2c1 | 4.21 | –
Cc1ccc2oc(=O)cc(CSC(=S)N(C)C)c2c1 | 4.18 | –
COc1ccc2oc(=O)cc(CSC(=S)N3CCCC3)c2c1 | 4.27 | –
O=c1cc(CSC(=S)N2CCCC2)c2ccc3ccccc3c2o1 | 4.21 | –
CCOC(=O)Nc1ccc2c(CSC(=S)N(C)C)cc(=O)oc2c1 | 4.18 | –
CCOC(=O)Nc1ccc2c(CSC(=S)N3CCCC3)cc(=O)oc2c1 | 4.83 | Activity (HepG2 [2]): tde; Activity (HepG2 [1]): Dose-dependent effect; Activity (PLC-PRF-5): Dose-dependent effect; Activity (Huh-7): Dose-dependent effect; Activity (HepG2 [3]): Active; Activity [4]: Non-toxic; Activity [5]: tde; Activity [6]: Active; Activity [7]: Active; Activity [8]: Active; Activity [9]: Active; Activity (HepG2 [10]): Active; Activity (HepG2 [11]): Active; Activity [12]: Active

Reference: ChEMBL document CHEMBL3392987, “Novel synthetic coumarins that targets NF-κB in Hepatocellular carcinoma” (Bioorg Med Chem Lett, 2015)
